In the library only some 4.1% were active in any assay of this set; here they are far more common.
KCNK9 inh – KCNK9 potassium channel inhibitors, primary screen, HEK293 cells, thallium flux | Potassium channel subfamily K member 9 (Homo sapiens), Q9NPC2 | FluxOR thallium flux fluorescence; active compounds read low | B-score at 10 µM | hit rate 1.2% among 310,000 | AID 488922, 2010;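 active = ratio B-score over 3 SD below the library mean, with starting fluorescence within 5 SD of its mean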;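 note: negative B-score means less thallium flux so channel inhibition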
Target sequence (Q9NPC2 whole entry, looked up): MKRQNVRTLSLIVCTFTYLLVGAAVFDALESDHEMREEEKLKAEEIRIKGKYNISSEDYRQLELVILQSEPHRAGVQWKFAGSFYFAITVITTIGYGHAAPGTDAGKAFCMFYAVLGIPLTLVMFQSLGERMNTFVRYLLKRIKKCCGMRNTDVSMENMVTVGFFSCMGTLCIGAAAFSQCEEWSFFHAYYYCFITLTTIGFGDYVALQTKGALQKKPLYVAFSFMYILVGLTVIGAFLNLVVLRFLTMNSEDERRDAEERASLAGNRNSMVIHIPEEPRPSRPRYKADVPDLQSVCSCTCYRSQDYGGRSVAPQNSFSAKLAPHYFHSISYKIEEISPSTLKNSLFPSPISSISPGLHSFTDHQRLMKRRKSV
KCNK3 block – human KCNK3 channel inhibitors, primary screen, CHO cells, FluxOR thallium flux, B-score; Potassium channel subfamily K member 3 (Homo sapiens), O14649; FluxOR fluorescence; active compounds read low; B-score at 10 µM; hit rate 0.84% among 340,000; AID 602410, 2012;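 active = B-score under library mean minus 4 SD, starting fluorescence ratio at most library mean plus 5 SD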;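 note: more negative B-score means stronger inhibition of thallium flux through KCNK3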
Target sequence (O14649 whole entry, looked up): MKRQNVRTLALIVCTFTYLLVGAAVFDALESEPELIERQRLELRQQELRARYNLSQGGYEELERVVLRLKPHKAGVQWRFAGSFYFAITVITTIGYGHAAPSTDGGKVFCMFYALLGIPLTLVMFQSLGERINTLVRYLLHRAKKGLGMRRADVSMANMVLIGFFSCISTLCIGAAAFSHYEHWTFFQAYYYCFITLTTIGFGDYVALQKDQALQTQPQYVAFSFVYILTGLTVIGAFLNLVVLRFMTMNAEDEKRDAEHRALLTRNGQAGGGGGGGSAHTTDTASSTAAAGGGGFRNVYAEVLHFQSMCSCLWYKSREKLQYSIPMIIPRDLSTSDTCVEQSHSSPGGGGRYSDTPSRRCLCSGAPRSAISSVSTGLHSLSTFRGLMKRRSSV
Cl transport mod – KCC2 cotransporter modulators, thallium flux, primary screen, cell-based, HEK293 KCC2, FluoZin-2 fluorescence, MLSMR; KCC2 cells, thallium flux FluoZin-2 fluorescence; B-score of Tl+ flux slope (higher = more flux/activation; lower = inhibition) at 10 µM; AID 1456, 2008; hit rate 2.2% among 190,000;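 active = thallium flux slope and its plate-corrected score both differing from the plate sample mean at a set confidence after two filtering rounds, in either direction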;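 note: slope of fluorescence scaled to starting intensity during 10 to 20 s after thallium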
KCNQ1 block – inhibitors of human KCNQ1 channel, primary screen, cell-based, thallium flux, high-throughput; Potassium voltage-gated channel subfamily KQT member 1 (Homo sapiens), P51787; CHO-K1 KCNQ1, FluxOR thallium flux fluorescence; active compounds read high; B-score at 10 µM; hit rate 1.3% among 310,000;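 active = compounds whose thallium flux B-score, printed positive for inhibition, exceeds three library SD while starting fluorescence stays within three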;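 note: channel opened by potassium depolarization with thallium stimulus after 20 min compound exposure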
hERG rescue – hERG rescue from dofetilide block, primary screen, cell-based, CHO-hERG, FluxOR thallium flux, dofetilide IC70 | Voltage-gated inwardly rectifying potassium channel KCNH2 (Homo sapiens), Q12809 | dofetilide IC70 present | activation (rescue from dofetilide block), less the hit threshold, % at 10 µM | hit rate 0.51% among 310,000 | AID 1511, 2009;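 active = activation above the mean of controls blocked by dofetilide plus 5 SD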;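 note: thallium influx through hERG after potassium depolarization seen as dye fluorescence rise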
KCNQ1 pot – potentiators or activators of KCNQ1 channel, primary screen, cell-based, thallium flux, high-throughput; CHO-K1 KCNQ1, thallium flux FluxOR fluorescence; active compounds read high; B-score at 10 µM; hit rate 0.35% among 310,000; AID 2648, 2010;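 active = fluorescence ratio B-score, a plate-corrected score, at least three library SD, with initial intensity B-score within 5 SD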
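System: CHO-K1 cells stably expressing KCNQ1 / Medium: assay buffer for compound exposure, DMSO matched across wells / Reagent: thallium- and potassium-containing depolarizing buffer / Compound: one concentration, matched DMSO / Incubation: 20 min compound pretreatment at room temperature / Measured by: kinetic FluxOR fluorescence, 10 s baseline plus 110 s post-stimulus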
KCC2 sec1 – KCC2 modulators in sodium-free buffer, confirmation, cell-based, HEK293 KCC2, thallium flux, secondary assay; shares compounds with Cl transport mod; hit rate 15% among 3,700; normalised thallium flux (F/F0 slope) at 10 µM; FluoZin2 fluorescence; active compounds read high;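 active = thallium flux slope above the same plate's solvent-only control mean plus 3 SD; inconclusive = the two replicate wells disagree; inactive = no significant difference from solvent-only control wells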
KCC2 bumet counter – thallium flux persisting under bumetanide in KCC2 cells, confirmation, counter-screen for KCC2 modulator project, cell-based, HEK293 KCC2, FluoZin2, secondary assay 3. shares compounds with Cl transport mod. HEK293-KCC2 + bumetanide/ouabain; active compounds read high. normalized thallium flux at 10 µM. hit rate 49% among 3,700;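 active = thallium entry rate above the same plate's blocked-transporter control wells by more than 3 SD; inconclusive = the two repeat wells disagree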;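 note: raw slope of fluorescence over initial fluorescence between 10 and 20 s after thallium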
KCC2 secondary2 – KCC2 modulators without ouabain present, confirmation, cell-based, HEK293 KCC2, thallium flux, FluoZin2, secondary assay 2; shares compounds with Cl transport mod; thallium flux FluoZin2 fluorescence; actives lie on both sides; F/F0 rise rate, 10–20 s post-thallium; normalized thallium flux at 10 µM; hit rate 23% among 3,700; AID 1715, 2009;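 active = thallium flux slope more than 3 SD above or below the plate's solvent-only control mean, mostly below; inconclusive = the two repeat wells disagreed; inactive = no significant shift from solvent-only controls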;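 note: raw slope with 0.1% DMSO as baseline and bumetanide as block control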
HEK counter1 – thallium flux modulation in parental HEK cells, confirmation, counter-screen for KCC2 modulator project, cell-based, counterscreen 1; shares compounds with Cl transport mod; HEK293 parental cells, thallium flux FluoZin2, ouabain; baseline-ratio fluorescence slope, 10–20 s after thallium; thallium flux rate (normalised fluorescence) at 10 µM; hit rate 46% among 3,700; AID 1716, 2009;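 active = thallium flux rate significantly above the same plate's solvent-only control wells, beyond their mean plus 3 SD; inconclusive = the two replicate wells gave conflicting results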
KCC2 retest ouab – KCC2 inhibitors and activators, ouabain retest, confirmation, HEK-KCC2 cells; shares compounds with Cl transport mod; HEK293-KCC2, thallium flux FluoZin2 fluorescence; bidirectional: low = inhibitor, high = activator; raw Tl+ flux slope (below DMSO = inhibition, above = activation) at 10 µM; hit rate 48% among 3,700;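 active = thallium flux slope beyond 3 SD from same-plate DMSO control mean in most replicates, usually higher, sometimes lower; inconclusive = repeat tests gave conflicting results; inactive = no significant difference from controls in most replicates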;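 note: slope of initial-normalized fluorescence between seconds 10 and 20 after thallium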
HEK counter2 – native HEK Tl+ uptake effects, second counter-screen – HEK cells, counterscreen 2, counter-screen for KCC2 modulator project, confirmation; shares compounds with Cl transport mod; HEK293 parental, thallium flux FluoZin-2 fluorescence slope; thallium flux slope at 10 µM; hit rate 33% among 3,700; AID 1718, 2009;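 active = thallium flux slope above the same plate's solvent-control mean plus 3 SD in both duplicate wells; inconclusive = duplicate wells that disagreed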;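 note: run without ouabain in cells lacking the KCC2 cotransporter; slope of fluorescence scaled to its starting value between 10 and 20 s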
KCNK9 inh conf – KCNK9 potassium channel inhibitors, confirmation, HEK293 cells, thallium flux, duplicate | hit rate 43% among 4,900 | FluxOR thallium flux fluorescence | inhibition, % at 10 µM | shares compounds with KCNK9 inh;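 active = thallium signal inhibited by more than 5 SD of the compound-free buffer control wells, on both duplicate plates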;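 note: 0% = assay buffer control wells without compound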
Kir2-1 spec – mouse Kir2.1 channel inhibition, confirmation, selectivity assay for KCNK9 modulator project, cell-based, HEK293, thallium flux; Kir2.1 cells, FluxOR thallium flux fluorescence; hit rate 4% among 4,900; inhibition, % at 10 µM; shares compounds with KCNK9 inh; AID 492993, 2010;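 active = thallium signal drop more than 5 SD beyond the mean of the no-compound control wells, seen in both duplicate plates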;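 note: signal is fluorescence rise after thallium addition divided by baseline fluorescence; plate controls were assay buffer only for no effect and full block by chlorpromazine control for full effect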
KCNK9 uninduced – thallium flux in non-induced HEK293 cells, confirmation, counter-screen for KCNK9 inhibitor project, cell-based, second counter screen, non-induced KCNK9-HEK293; shares compounds with KCNK9 inh; FluxOR thallium flux; inhibition, % at 10 µM; hit rate 40% among 4,900; AID 492997, 2010;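 active = thallium signal drop beyond 5 SD of the untreated control mean, on both duplicate plates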;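 note: plate controls were buffer only IC0 wells for no effect and SID17386958 at its maximal inhibitory level for full effect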
KCNK3 inh conf – retest of human KCNK3 channel inhibitors, confirmation, CHO cells, FluxOR thallium flux, triplicate. shares compounds with KCNK3 block. AID 651638, 2012. FluxOR fluorescence; 0% buffer, 100% carvedilol maximal block. hit rate 99% among 2,400. ratio percent of control, % at 10 µM;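 active = ratio percent of control, averaged over triplicates, above buffer control mean plus 5 SD, cut at about 64% in these data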;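 note: ratio is the fluorescence rise from min to max over baseline after thallium stimulus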
KCNK3 uninduced – thallium flux inhibition in non-induced cells, primary screen, counter-screen for KCNK3 inhibitor project, cell-based, non-induced KCNK3 line, FluxOR thallium, triplicate. shares compounds with KCNK3 block. non-induced KCNK3 parental cells; active compounds read low. thallium flux ratio (lower = more inhibition) at 10 µM. hit rate 40% among 2,400;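 active = thallium flux ratio, averaged over three wells, more than 5 SD below the buffer control mean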;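 note: host cells are CHO cells without KCNK3 induction; ratio is peak minus trough fluorescence over baseline then normalized to buffer controls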
* marks the source's active call; other numbers are inactive results; ! = not active in a repeat.

What do the screens show for `N#Cc1ccccc1Sc1ccccc1C(=O)OCc1nnc(-c2ccccc2)o1`?
KCNK9 inh: inactive; KCNK3 block: -9.86*; Cl transport mod: -3.79*; KCNQ1 block: inactive; hERG rescue: -7.6; KCNQ1 pot: inactive; KCC2 sec1: inconclusive; KCC2 bumet counter: 0.0059; KCC2 secondary2: 0.0311; HEK counter1: 0.0102*; KCC2 retest ouab: inconclusive; HEK counter2: 0.0106; KCNK3 inh conf: 78.0*; KCNK3 uninduced: inactive

How did Cc1cccc(NC(=S)N/N=C/c2cccn2Cc2ccc(F)cc2)c1 do in these assays?
KCNK9 inh: -13.6*; KCNK3 block: -9.3*; Cl transport mod: 6.26*; KCNQ1 block: inactive; hERG rescue: -4.7; KCNQ1 pot: inactive; KCC2 sec1: 0.00539; KCC2 bumet counter: 0.00879*; KCC2 secondary2: inconclusive; HEK counter1: 0.00809; KCC2 retest ouab: 0.0203; HEK counter2: 0.01; KCNK9 inh conf: 60.5%*; Kir2-1 spec: inactive; KCNK9 uninduced: inactive; KCNK3 inh conf: 62.7*; KCNK3 uninduced: inactive

What do the screens show for `Cc1ccccc1-n1nnnc1SCc1ncc(-c2ccccc2)o1`?
KCNK9 inh: inactive; KCNK3 block: -9.41*; Cl transport mod: -3.37*; KCNQ1 block: inactive; hERG rescue: -12.9; KCNQ1 pot: inactive; KCC2 sec1: 0.00677; KCC2 bumet counter: 0.00385; KCC2 secondary2: inconclusive; HEK counter1: inconclusive; KCC2 retest ouab: 0.0164; HEK counter2: 0.0103; KCNK3 inh conf: 99.0*; KCNK3 uninduced: inactive

What do the screens show for `COc1cc(/C=C2\SC(=Nc3ccccc3)N(CCc3c[nH]c4ccccc34)C2=O)ccc1OC(C)C(=O)O` (stereo not drawn)?
KCNK9 inh: inactive; KCNK3 block: inactive; Cl transport mod: -0.259; KCNQ1 block: inactive; hERG rescue: -10.9; KCNQ1 pot: inactive

Results for Cc1ccc2[nH]c3c(N4CCN(Cc5ccccc5)CC4)ncnc3c2c1 ?
KCNK9 inh: inactive; KCNK3 block: -10.1*; KCNQ1 block: inactive; hERG rescue: -25.3; KCNQ1 pot: inactive; KCC2 sec1: 0.00641; KCC2 bumet counter: 0.00498; KCC2 secondary2: 0.0223*; HEK counter1: 0.00756; KCC2 retest ouab: inconclusive; HEK counter2: 0.0112; KCNK3 inh conf: 130.0*; KCNK3 uninduced: 0.112*

Results for CC1(c2ccc(OC(F)F)cc2)NC(=O)N(CC(=O)N2CCN(C(=O)c3ccco3)CC2)C1=O (stereo not drawn) ?
KCNK3 block: inactive

How did CC(C)NC(=O)N1CC(c2ccccc2)C(c2ccc(Cl)cc2)=N1 (stereo not drawn) do in these assays?
KCNK9 inh: inactive; KCNK3 block: inactive; KCNQ1 block: inactive; hERG rescue: -10.2; KCNQ1 pot: inactive

How did CCOC(=O)c1nc(C)nc(Sc2n[nH]c(-c3cc(C(F)(F)F)cc(C(F)(F)F)c3)n2)c1C do in these assays?
KCNK9 inh: inactive; KCNK3 block: -9.4*; Cl transport mod: -3.58*; KCNQ1 block: 6*; hERG rescue: -11.0; KCNQ1 pot: inactive; KCC2 sec1: 0.00851; KCC2 bumet counter: 0.00605; KCC2 secondary2: 0.0345; HEK counter1: inconclusive; KCC2 retest ouab: 0.0169*; HEK counter2: 0.0112; KCNK3 inh conf: 102.3*; KCNK3 uninduced: 0.117*

Bioassay records as filed in PubChem BioAssay.
